One test concerns the target T1, Adenosine receptor A1 (Rattus norvegicus, UniProt P25099).
T1 sequence (P25099 whole entry): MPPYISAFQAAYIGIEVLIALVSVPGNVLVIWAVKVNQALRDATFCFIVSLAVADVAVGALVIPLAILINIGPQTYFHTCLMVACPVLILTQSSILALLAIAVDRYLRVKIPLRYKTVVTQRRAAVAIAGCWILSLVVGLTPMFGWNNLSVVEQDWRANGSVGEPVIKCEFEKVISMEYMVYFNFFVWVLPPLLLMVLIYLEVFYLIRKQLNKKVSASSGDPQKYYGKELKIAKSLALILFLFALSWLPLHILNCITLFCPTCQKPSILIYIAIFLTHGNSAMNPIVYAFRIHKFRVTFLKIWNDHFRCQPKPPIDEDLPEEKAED
The test is described as follows: Displacement of [3H]DPCPX from rat brain cortical membrane A1AR assessed as GTP shift.

The target in test [1] is T2, Adenosine receptor A3 (Rattus norvegicus, UniProt P28647).
T2 sequence (P28647 whole entry): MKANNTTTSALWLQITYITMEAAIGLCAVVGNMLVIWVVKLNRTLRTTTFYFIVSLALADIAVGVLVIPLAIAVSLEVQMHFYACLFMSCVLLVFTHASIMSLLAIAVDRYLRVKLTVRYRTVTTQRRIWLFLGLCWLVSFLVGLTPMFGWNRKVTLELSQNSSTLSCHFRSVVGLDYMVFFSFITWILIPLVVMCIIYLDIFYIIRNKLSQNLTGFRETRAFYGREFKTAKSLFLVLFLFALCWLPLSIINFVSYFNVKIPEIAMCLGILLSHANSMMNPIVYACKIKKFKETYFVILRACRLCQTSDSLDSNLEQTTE
The test can be described thus: Antagonist activity at rat A3AR expressed in CHO cells assessed as reduction in NECA-induced inhibition of forskolin-stimulated cAMP accumulation incubated for 2 hrs by fluorescence based assay. In outline: (§1)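 CHO cells stably expressing rat A3 AR, seeded at 150,000-200,000 cells/well. Cells washed, then held 2 h at 37 °C in HBSS with 20 mM HEPES (pH 7.3) and 2 U/ml adenosine deaminase. Forskolin (10 μM) plus NECA concentration series added at 36.5 °C, with or without test compound. Stopped by hot lysis solution (90 °C, 4 mM Na2EDTA, Triton X-100). Data normalized to forskolin (100%) and buffer (0%). KB calculated, n=3.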

The target of test [2] is T2, Adenosine receptor A3. The test can be described thus: Antagonist activity at rat A3AR expressed in CHO cells assessed as reduction in NECA-induced inhibition of forskolin-stimulated cAMP accumulation at 3 uM incubated for 2 hrs by fluorescence based assay. In outline: as §1
In general terms: cAMP levels reflect the balance of adenylyl cyclase and phosphodiesterase activity.

For test [3], the target named is T2, Adenosine receptor A3. The test is described as follows: Antagonist activity at rat A3AR expressed in CHO cells assessed as reduction in NECA-induced inhibition of forskolin-stimulated cAMP accumulation at 10 uM incubated for 2 hrs by fluorescence based assay. The essentials:
as §1

In the case of `O=C(Nc1nc(-c2ccccc2)c(C(=O)c2ccc(F)cc2F)s1)c1ccccc1`, the GTP shift on Adenosine receptor A1 stood at 0.9.
Usually EC50 stands for the concentration at which the effect is half-maximal. Turning to `O=C(Nc1nc(-c2ccccc2)c(-c2nc3ccccc3c(=O)n2-c2ccc(Cl)cc2)s1)c1ccco1`, the EC50 on Adenosine receptor A3 [1] came to 5.3 nM; on Adenosine receptor A3 [2], 57 nM; on Adenosine receptor A3 [3], 1720 nM.
For `Cc1ccc(C(=O)c2sc(NC(=O)c3ccco3)nc2-c2ccccc2)cc1`, the GTP shift on Adenosine receptor A1 is 1.3.
Consider `O=C(Nc1nc(-c2ccccc2)c(C(=O)c2ccc(Cl)cc2)s1)c1ccccc1`, for which the GTP shift at Adenosine receptor A1 was found to be 1.
For the molecule `COc1ccc(C(=O)Nc2nc(-c3ccccc3)c(C(=O)c3ccc(C)cc3)s2)cc1`, the GTP shift on Adenosine receptor A1 turned out to be 1.

The values are drawn from BindingDB's records for doi:10.1016/j.ejmech.2019.111879 (University of Bonn, 2020).
